Compounds with a hit are over-represented: about 12% of the library has one in this group of screens.
ABCG2 inh: inhibitors of human ABCG2 transporter, ABCB1 counter-screen; IgMXP3 cells, JC-1 efflux, flow cytometry; inhibition, % at 6.6 µM; 190,000 compounds, 0.1% hits; AID 1325;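 active means inhibition above 80%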;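 further: 0% = DMSO and 100% = nicardipine control wells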
Target sequence (Q9UNQ0 whole entry, looked up): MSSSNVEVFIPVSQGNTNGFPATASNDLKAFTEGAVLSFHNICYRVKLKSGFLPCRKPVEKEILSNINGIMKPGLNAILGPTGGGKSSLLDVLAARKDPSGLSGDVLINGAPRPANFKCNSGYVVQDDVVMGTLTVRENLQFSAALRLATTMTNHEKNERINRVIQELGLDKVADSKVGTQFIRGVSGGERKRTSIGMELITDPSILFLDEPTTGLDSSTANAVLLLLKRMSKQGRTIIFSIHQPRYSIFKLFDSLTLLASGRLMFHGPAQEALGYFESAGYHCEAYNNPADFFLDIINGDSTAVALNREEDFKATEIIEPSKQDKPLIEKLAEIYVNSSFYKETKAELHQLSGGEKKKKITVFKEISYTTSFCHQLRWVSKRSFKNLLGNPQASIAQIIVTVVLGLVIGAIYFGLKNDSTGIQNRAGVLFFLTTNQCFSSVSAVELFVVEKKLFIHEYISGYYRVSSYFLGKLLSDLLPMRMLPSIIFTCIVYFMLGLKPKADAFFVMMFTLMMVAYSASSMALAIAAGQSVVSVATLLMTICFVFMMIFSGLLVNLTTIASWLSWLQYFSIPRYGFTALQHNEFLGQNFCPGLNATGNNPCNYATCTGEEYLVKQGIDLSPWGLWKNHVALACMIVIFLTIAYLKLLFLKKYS
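Assay system – ABCG2 IgMXP3 and barcoded ABCB1 CCRF-Adr cell mix · Input – 3 million cells/mL in well · Reagent – JC-1 fluorescent substrate · Compound – single test compound dose, 6.6 µM final · Timing – 10 min exposure at 25 °C with rotation, no wash · Detection – flow cytometry of retained JC-1 fluorescence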
WT yeast gro inh: growth inhibition of WT yeast, mitochondrial fusion screen | inhibition, % at 10 µM | 190,000 compounds, 2.1% hits | mitochondrial fusion phenotypic screen, WT strain; in the data active means inhibition above about 58%; tested in S. cerevisiae
ABCB1 block: human ABCB1 inhibition, ABCG2 as counter-screen | CCRF-Adr cells, JC-1 efflux, flow cytometry | P08183 | AID 1326 | 190,000 compounds, 0.067% hits | inhibition, % at 6.6 µM; in the data active means inhibition above about 40%;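 further: 0% = vehicle and 100% = reference inhibitor; higher value means more JC-1 retained so stronger ABCB1 efflux block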
Lmaj promast: inhibitors of Leishmania major promastigote growth. Leishmania major promastigotes, resazurin fluorescence viability. 200,000 compounds, 9% hits. AID 1063. inhibition, % at 10 µM; in the data active means inhibition above about 50%;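 further: promastigotes grown with compound for 44 hours at 28 °C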
RAM network inh: inhibitors of the yeast RAM network; S. cerevisiae dse1pr::URA3 reporter, 5-FOA growth OD615, 2 d; analog-sensitive cbk1-as2 kinase mutant strain; inhibition, % at 50 µM; 190,000 compounds, 1.8% hits; AID 868;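 active means inhibition above a set limit, 3 SD over mean compound inhibition, cut at about 8.4% in these data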;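 further: 0% = DMSO-only wells with no growth and 100% = 10 µM 1-NA-PP1 full growth; inhibition rescues growth on 5-FOA so higher OD means more RAM inhibition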
* marks the source's active call; other numbers are inactive results; . = not tested or not shown.

SMILES	ABCG2 inh	WT yeast gro inh	ABCB1 block	Lmaj promast	RAM network inh
O=C(c1cccnc1)N1CCN(c2ccc3ccccc3n2)CC1	0.4	-2.3	0.0	-3.3	0.2
CCOC(=O)c1cccc(Nc2ncnc3ccc(C)cc23)c1	-0.4	16.0	0.4	56.0*	0.0
CC1(c2ccc(Cl)cc2)NC(=O)CS1 (stereo not given)	0.9	-3.3	0.1	-6.3	1.4
COCCCNCCCCOc1ccc(C)cc1[N+](=O)[O-]	18.8	-2.1	0.5	99.0*	3.2
O=c1[nH]ncc(N2CCCC2)c1Cl	-2.7	1.2	-0.8	-3.0	0.5
O=[N+]([O-])c1cc(CN2CCCC2)ccc1Sc1ccc(Cl)cc1	0.5	52.3	0.4	95.3*	1.5
CCCC(=O)OC1CCS(=O)(=O)c2sccc21 (stereo not given)	7.4	7.5	1.1	-1.2	1.0
COc1ccccc1N1CCN(C(CNC(=O)c2ccc3c(c2)OCO3)c2cccnc2)CC1 (stereo not given)	8.0	42.1	1.0	94.4*	1.2
O=C(CN1CCCCCC1)N/N=C/c1ccc(Cl)c(Cl)c1	-1.2	11.6	4.9	87.9*	2.0
CC(=O)Nc1ccc(S(=O)(=O)NC2(C(F)(F)F)C(=O)Nc3c2c(=O)[nH]c(=O)n3Cc2cccnc2)cc1 (stereo not given)	2.5	2.4	0.9	-4.6	0.9
CC(C)(C)C1CCC(=NNc2ccc(S(N)(=O)=O)cc2[N+](=O)[O-])CC1 (stereo not given)	-1.5	34.6	-0.2	85.2*	-0.4
Cc1ccc(NS(=O)(=O)c2cccc([N+](=O)[O-])c2)nc1	1.4	8.3	1.1	-12.2	1.7
O=C1Nc2ccccc2C12OCC1(CO2)COC2(OC1)C(=O)Nc1ccccc12 (stereo not given)	-3.1	-7.3	-2.3	91.0*	2.5
CCCCn1c(NCc2ccc3c(c2)OCO3)nc2ccccc21	10.3	35.5	1.1	38.0	1.0
COc1ccc(C(=O)Nc2ccc3nc(N4CCCCC4)cc(C)c3c2)c(OC)c1	3.6	-4.9	2.3	8.3	-0.7
COc1ccc(NC(=S)NCc2ccc3c(c2)OCO3)cc1	5.7	3.5	0.6	-2.3	1.1
CCCCN(Cc1ccccc1)S(=O)(=O)c1cc(Br)cc2c1N(C(C)=O)C(C)C2 (stereo not given)	4.7	48.7	3.1	98.2*	5.3
C=CCSC1=N/C(=C\c2sccc2C)C(=O)S1	-0.8	2.4	-0.3	-12.6	9.4*
O=C(Nc1cccc(S(=O)(=O)N2CCOCC2)c1)c1cn(-c2ccccc2)nc1-c1ccc(F)cc1	-10.5	-22.6	1.1	99.5*	5.1
OCCC1CN(Cc2nc3c(s2)CCCC3)CCN1CCc1ccccc1 (stereo not given)	-0.3	6.0	1.7	75.7*	2.7
Cc1nc(/C=C\C(=O)O)c2cc(C)oc2n1	9.3	-8.8	0.7	-7.7	-0.1
Cc1ccc(Cn2c(=N)n(CC(=O)c3ccccc3)c3ccccc32)cc1	-0.6	50.0	0.9	100.3*	-1.3
O=C(CSc1nc2ccccc2s1)Nc1ccc(N2CCOCC2)c(Cl)c1	0.9	-8.0	0.0	-5.4	4.7
CCN(CC)S(=O)(=O)c1cccc(NC(=S)NC(=O)/C=C/c2ccc(S(=O)(=O)N3CCOCC3)cc2)c1	2.6	-2.4	-0.4	79.8*	4.8
CC1CN(S(=O)(=O)c2ccc(NC(=O)c3cc(-c4ccccc4O)n[nH]3)cc2)CC(C)O1 (stereo not given)	-1.1	-2.8	-0.6	99.8*	7.2
SMILES	ABCG2 inh	WT yeast gro inh	ABCB1 block	Lmaj promast	RAM network inh
COc1ccc(S(=O)(=O)Nc2ccccc2-c2nnn(CC(=O)Nc3ccccc3OC)n2)cc1	0.4	-0.2	0.3	98.4*	8.1
CCCCNC(=O)NS(=O)(=O)c1ccc(NS(=O)(=O)c2ccccc2)cc1	0.9	21.1	0.1	-4.1	0.4
O=C(NCCCNc1ccc(C(F)(F)F)cc1[N+](=O)[O-])c1ccc(Cl)cc1	1.5	13.6	0.1	-3.5	4.1
C1CN(CC23CC4CC(CC(C4)C2)C3)CCO1	0.1	2.1	-0.7	80.7*	0.9
CCN(CC)S(=O)(=O)c1ccc(N2CCOCC2)c(NC(=O)C2CCCC2)c1	4.2	-16.6	0.7	53.2*	0.8
O=C(OCn1ncc(Cl)c(Cl)c1=O)c1cccc(C(F)(F)F)c1	2.1	5.5	0.3	58.6*	3.1
O=C(CCCN1C(=O)/C(=C\c2cccc(Br)c2)SC1=S)Nc1cccnc1	8.6	26.4	1.4	58.5*	2.9
Cc1cc(Cl)ccc1OCC(=O)N1CCCCC1	1.2	-1.4	0.8	-3.7	0.5
COCCCn1c(SCc2ccccc2)nc2cc(OC)c(OC)cc2c1=N	1.5	-13.5	1.5	64.2*	-1.1
Cc1oc(-c2ccccc2Cl)nc1Cn1cccc1C1=NC(c2ccccc2)CO1 (stereo not given)	9.0	-1.0	1.4	-3.7	3.3
CC(C)CN(C(=O)c1ccco1)c1nc2ccccc2s1	5.3	46.3	0.4	4.9	-0.8
CCCCCCCCCCCC(=O)c1c(O)cccc1O	-0.8	94.8*	0.0	-6.4	3.2
COc1cc(C2c3c(oc4ccccc4c3=O)C(=O)N2c2ccc(C)cn2)ccc1O (stereo not given)	-1.2	9.4	-0.6	14.8	5.6
O=C(N=C1SCC(=O)N1c1ccccc1Cl)c1ccco1	0.6	9.9	0.1	-9.6	2.4
COc1ccc(/C=N/NC(=O)c2[nH]c(C)c(C(=O)N/N=C/c3ccc(OC)cc3)c2C)cc1	0.1	17.5	0.4	-1.8	2.8
CCOc1ccccc1Nc1nnc(SCC(=O)NC(=O)c2cccn2C)s1	22.2	9.5	2.1	55.7*	2.7
COc1ccc(C[C@H]2CN3C(=NC[C@H]3C)N2CCNC(=O)c2ccc(C)c(Br)c2)cc1	1.0	-5.2	0.6	53.2*	1.0
COc1ccc(C)cc1S(=O)(=O)N(C)CC(=O)N1CCN(c2ccccc2)CC1	1.7	12.1	1.6	-0.3	1.2
Cc1cccc(Nc2ncnc3ccc(Br)cc23)c1	15.9	34.6	1.4	55.8*	0.4
CC(C)NC(=O)/C(=C/c1cn(-c2ccccc2)nc1-c1cccc([N+](=O)[O-])c1)NC(=O)c1ccccc1	5.9	-7.2	0.9	41.7	1.9
O=S(=O)(NC1CCCC1)c1ccc(S(=O)(=O)N2CCCN(Cc3ccccc3)C2)cc1	1.0	-10.5	0.7	83.7*	0.0
COc1ccc(Cl)cc1NC(=O)C/C(C)=N/NC(=O)Cc1ccccc1	-0.2	-4.1	-0.4	-4.1	-0.1
O=C(Nc1nc(-c2ccc(S(=O)(=O)N3CCCC3)cc2)cs1)c1cccs1	0.4	6.6	0.5	99.8*	3.0
O=C(Nc1cccc(F)c1)c1ccc(Br)o1	1.7	-2.4	-0.3	67.9*	-0.8
Cc1ccc(S(=O)(=O)Nc2ccc(S(=O)(=O)Nc3ncccn3)cc2)cc1	-4.0	-2.2	0.3	-4.4	-0.2
CSc1nnc(SCC2=NNC(=O)SC2)s1	-1.0	-1.9	.	-9.3	1.9
Cc1cccc(Oc2cc([N+](=O)[O-])cc3c2C(=O)Nc2ccccc2O3)c1	20.6	39.1	8.7	1.6	2.6
CCOc1ccc(CC(=O)Nc2nccs2)cc1OCC	1.2	-0.1	0.4	-1.9	0.7

Assay outcomes deposited in PubChem by several laboratories.
